In ChEMBL document CHEMBL1133167, “Synthesis and opioid receptor affinity of morphinan and benzomorphan derivatives: mixed kappa agonists and mu agonists/antagonists as potential pharmacotherapeutics for cocaine dependence” (J Med Chem, 2000) one finds Ki and Selectivity data, which are given here for nine compounds.

One may read the Ki as a measure of affinity in units of concentration, obtained from inhibition or displacement. Low readings indicate tighter binding, high ones weaker binding.

Assay [1] has as its target Kappa-type opioid receptor (Cavia porcellus, UniProt P41144). The assay can be described thus: Binding affinity towards Opioid receptor kappa 1 by displacing the radioligand [3H]U-69593 from guinea pig brain membrane. In short, it runs like this: (§1)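 Guinea pig brain membranes (homogenised, preincubated 37 °C 30 min, washed), 500 µg protein, with 12 concentrations of compound in 50 mM Tris-HCl pH 7.5 at 25 °C for 60 min. Nonspecific binding defined with 1 µM naloxone. Glass-fibre filtration, with PEI-soaked filters for kappa. IC50 by log-probit fit; three experiments in triplicate, mean ± SEM.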

Assay [2] has as its target Opioid receptor (mu and kappa) (Cavia porcellus) (UniProt P41144+P97266). The experiment in a line: Selectivity kappa/mu. The format is protein assay.
The species entered for a further assay is Cavia porcellus. The experiment in a line: Selectivity kappa/delta.
For a further assay, the target named is Mu-type opioid receptor (Cavia porcellus, UniProt P97266). The assay can be described thus: Binding affinity towards Opioid receptor mu 1 by displacing the radioligand [3H]DAMGO from guinea pig brain membrane. In short, it runs like this: as §1
Mu-type opioid receptor, sequence (P97266 whole entry): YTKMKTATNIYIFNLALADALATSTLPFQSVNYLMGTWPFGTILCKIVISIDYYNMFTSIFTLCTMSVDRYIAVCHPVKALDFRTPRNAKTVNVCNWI
The nature of assay [3]: Binding affinity towards Opioid receptor delta 1 by displacing the radioligand [3H]naltrindole from guinea pig brain membrane.

Structures can show the parent of a compound that is named as a salt.

Opioid receptor (mu and kappa) (Cavia porcellus), sequence (P41144 whole entry, looked up): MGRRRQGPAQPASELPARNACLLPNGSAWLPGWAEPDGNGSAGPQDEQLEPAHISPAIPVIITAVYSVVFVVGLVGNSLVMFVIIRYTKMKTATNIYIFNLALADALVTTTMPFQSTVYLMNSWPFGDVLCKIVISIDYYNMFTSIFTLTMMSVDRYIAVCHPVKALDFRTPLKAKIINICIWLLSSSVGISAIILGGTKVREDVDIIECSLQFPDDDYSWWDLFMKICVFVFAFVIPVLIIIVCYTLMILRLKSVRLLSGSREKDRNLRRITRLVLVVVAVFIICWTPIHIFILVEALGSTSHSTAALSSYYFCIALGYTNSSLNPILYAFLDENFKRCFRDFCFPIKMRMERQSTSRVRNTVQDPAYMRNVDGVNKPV
Opioid receptor (mu and kappa) (Cavia porcellus), sequence (P97266 whole entry, looked up): as the sequence (P97266 whole entry) above
Kappa-type opioid receptor, sequence (P41144 whole entry): as the sequence (P41144 whole entry, looked up) above

Consider `Oc1ccc2c(c1)[C@@]13CCCC[C@H]1[C@@H](C2)N(CC1CCC1)CC3` [BUTORPHAN], for which the Ki in assay [1] was determined as 0.073 nM.

As to `O=C1c2ccc(O)cc2C23CCCCC2C1N(CC1CC1)CC3` (single isomer, unassigned; (-)), the Selectivity was found to be 1 in assay [2] and 6 in the assay filed under Cavia porcellus. Besides, the Ki in assay [1] came to 24 nM; on Mu-type opioid receptor it was 240 nM.

`CN1CC[C@]23CCCC[C@H]2[C@H]1Cc1ccc(O)cc13` [LEVORPHANOL HYDROCHLORIDE]: the Selectivity worked out at […] in assay [2] and […] in the assay filed under Cavia porcellus. In addition, the results for the Ki (in assay [1]; at Mu-type opioid receptor) were 2.3 nM and […], respectively.

Regarding `O=C1c2ccc(O)cc2C23CCCCC2C1N(CC1CCCO1)CC3` (single isomer, unassigned; (-)), the Selectivity was 2 in assay [2] and 6 in the assay listed under Cavia porcellus. In addition, the figures for the Ki (in assay [1]; on Mu-type opioid receptor) were 0.18 nM and 0.38 nM, respectively.

For the compound `Oc1ccc2c(c1)[C@@]13CCCC[C@H]1[C@@H](C2)N(CC1CC1)CC3` [CYCLORPHAN], the Ki in assay [1] came to 0.053 nM.

As to `CC[C@@]12CCN(CC3CC3)C(C(=O)c3ccc(O)cc31)[C@@H]2C` [ETHYLKETOCYCLAZOCINE], the values for the Ki (in assay [3]; on Mu-type opioid receptor) were 3.4 nM and 0.78 nM, respectively.

`C[C@H]1[C@H]2Cc3ccc(O)cc3[C@]1(C)CCN2CC1CC1` [CYCLAZOCINE]: affinity in assay [1] was put at a Ki of 0.052 nM. That is a picomolar value.

In turn, `C[C@H]1C2C(=O)c3ccc(O)cc3[C@@]1(C)CCN2CC1CCCO1` (some centres not stated) came in with a Ki in assay [1] of 720 nM.

As to `Oc1ccc2c(c1)[C@@]13CCCCC1[C@@H](C2)N(C[C@@H]1CCCO1)CC3` (some centres not stated), the Selectivity in assay [2] was determined as 0.066; in the assay filed under Cavia porcellus it was 2. The values for the Ki (in assay [1]; on Mu-type opioid receptor) were 0.15 nM and 0.01 nM, respectively.
